Measured values published in ChEMBL document CHEMBL3244036, “Inhibition of beef-brain and dog-heart (Na+ + k+) activated adenosine triphosphatase by carbon-3 branched cardenolides” (J Med Chem, 1978).

Legend:
Bos taurus [1] = species: Bos taurus; experiment: Inhibition of beef-brain Na(+)/K(+) ATPase assessed as oxidation of NADH using ATP substrate at 5 uM preincubated for 5 mins relative to digitoxigenin
Bos taurus [2] = species: Bos taurus; experiment: Inhibition of beef-brain Na(+)/K(+) ATPase assessed as oxidation of NADH using ATP substrate preincubated for 5 mins
Outline: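 Microsomal enzyme from frozen, partially thawed beef brain. Pyruvate kinase/lactate dehydrogenase-coupled system with inhibitor (in water, or DMSO made up with water) preincubated 5 min before adding ATP. NADH oxidation followed photometrically. Final volume 2.95 mL. At least four roughly log-equidistant concentrations, each in duplicate or triplicate. IC50 from linear regression of % inhibition against log concentration.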

Canis lupus familiaris = species: Canis lupus familiaris; experiment: Inhibition of dog-heart microsomal Na(+)/K(+) ATPase using ATP substrate
Outline: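 Microsomal enzyme from frozen dog heart in Tris-HCl pH 7.4 containing MgCl2, KCl and NaCl. Preincubated with inhibitor for 5 min, then pyruvate kinase, lactate dehydrogenase, phosphoenolpyruvate and NADH added. Reaction started with ATP; NADH oxidation read photometrically. At least four log-spaced concentrations, each in duplicate or triplicate. Linear regression of % inhibition against log concentration.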

## C[C@]12CC[C@@](O)(C3CO3)C[C@H]1CC[C@@H]1[C@@H]2CC[C@]2(C)[C@@H](C3=CC(=O)OC3)CC[C@]12O (some centres not stated)
Bos taurus [1]
  fold change (FC): 100
Bos taurus [2]
  ID50: 2.03 µmol
Canis lupus familiaris
  ID50: 1.1 µmol

## C[C@]12CC[C@@](O)(C(O)CO)C[C@H]1CC[C@@H]1[C@@H]2CC[C@]2(C)[C@@H](C3=CC(=O)OC3)CC[C@]12O (some centres not stated)
Bos taurus [1]
  fold change (FC): 100
Bos taurus [2]
  ID50: 15.4 µmol
Canis lupus familiaris
  ID50: 7.8 µmol

## C[C@]12CC[C@](O)(CC3CO3)C[C@H]1CC[C@@H]1[C@@H]2CC[C@]2(C)[C@@H](C3=CC(=O)OC3)CC[C@]12O (some centres not stated)
Bos taurus [2]
  ID50: 4.06 µmol

## C=C[C@]1(O)CC[C@@]2(C)[C@H](CC[C@@H]3[C@@H]2CC[C@]2(C)[C@@H](C4=CC(=O)OC4)CC[C@]32O)C1
Bos taurus [1]
  fold change (FC): 100
Bos taurus [2]
  ID50: 0.31 µmol
Canis lupus familiaris
  ID50: 0.092 µmol

## C[C@]12CC[C@](O)(C(O)CO)C[C@H]1CC[C@@H]1[C@@H]2CC[C@]2(C)[C@@H](C3=CC(=O)OC3)CC[C@]12O (some centres not stated)
Bos taurus [2]
  ID50: 1.7 µmol

## C=CC[C@]1(O)CC[C@@]2(C)[C@H](CC[C@@H]3[C@@H]2CC[C@]2(C)[C@@H](C4=CC(=O)OC4)CC[C@]32O)C1
Bos taurus [1]
  fold change (FC): 100
Bos taurus [2]
  ID50: 1.25 µmol
Canis lupus familiaris
  ID50: 0.55 µmol

## C[C@]12CC[C@@]3(CO3)C[C@H]1CC[C@@H]1[C@@H]2CC[C@]2(C)[C@@H](C3=CC(=O)OC3)CC[C@]12O
Bos taurus [1]
  fold change (FC): 100
Bos taurus [2]
  ID50: 0.71 µmol
Canis lupus familiaris
  ID50: 0.275 µmol

## C[C@@]1(O)CC[C@@]2(C)[C@H](CC[C@@H]3[C@@H]2CC[C@]2(C)[C@@H](C4=CC(=O)OC4)CC[C@]32O)C1
Bos taurus [2]
  ID50: 11.4 µmol

## CC[C@]1(O)CC[C@@]2(C)[C@H](CC[C@@H]3[C@@H]2CC[C@]2(C)[C@@H](C4=CC(=O)OC4)CC[C@]32O)C1
Bos taurus [1]
  fold change (FC): 100
Bos taurus [2]
  ID50: 2.15 µmol
Canis lupus familiaris
  ID50: 0.73 µmol

## C[C@]12CC[C@@H](O)C[C@H]1CC[C@@H]1[C@@H]2CC[C@]2(C)[C@@H](C3=CC(=O)OC3)CC[C@]12O
Bos taurus [2]
  ID50: 1.17 µmol

## C[C@]12CC[C@@](O)(CC(O)CO)C[C@H]1CC[C@@H]1[C@@H]2CC[C@]2(C)[C@@H](C3=CC(=O)OC3)CC[C@]12O (some centres not stated)
Bos taurus [1]
  fold change (FC): 100
Bos taurus [2]
  ID50: 7.66 µmol
Canis lupus familiaris
  ID50: 4.44 µmol

## C=C[C@@]1(O)CC[C@@]2(C)[C@H](CC[C@@H]3[C@@H]2CC[C@]2(C)[C@@H](C4=CC(=O)OC4)CC[C@]32O)C1
Bos taurus [2]
  ID50: 6.68 µmol

## C#C[C@@]1(O)CC[C@@]2(C)[C@H](CC[C@@H]3[C@@H]2CC[C@]2(C)[C@@H](C4=CC(=O)OC4)CC[C@]32O)C1
Bos taurus [2]
  ID50: 2.11 µmol

## C[C@]12CC[C@H](O)C[C@H]1CC[C@@H]1[C@@H]2CC[C@]2(C)[C@@H](C3=CC(=O)OC3)CC[C@]12O
Bos taurus [2]
  ID50: 0.096 µmol
Canis lupus familiaris
  ID50: 0.035 µmol

## C[C@]12CC[C@]3(CO3)C[C@H]1CC[C@@H]1[C@@H]2CC[C@]2(C)[C@@H](C3=CC(=O)OC3)CC[C@]12O
Bos taurus [2]
  ID50: 0.74 µmol

## C[C@]12CC[C@@](O)(CC3CO3)C[C@H]1CC[C@@H]1[C@@H]2CC[C@]2(C)[C@@H](C3=CC(=O)OC3)CC[C@]12O (some centres not stated)
Bos taurus [1]
  fold change (FC): 100
Bos taurus [2]
  ID50: 3.65 µmol
Canis lupus familiaris
  ID50: 1.69 µmol

## C[C@]1(O)CC[C@@]2(C)[C@H](CC[C@@H]3[C@@H]2CC[C@]2(C)[C@@H](C4=CC(=O)OC4)CC[C@]32O)C1
Bos taurus [1]
  fold change (FC): 100
Bos taurus [2]
  ID50: 0.92 µmol
Canis lupus familiaris
  ID50: 0.32 µmol

## C=CC[C@@]1(O)CC[C@@]2(C)[C@H](CC[C@@H]3[C@@H]2CC[C@]2(C)[C@@H](C4=CC(=O)OC4)CC[C@]32O)C1
Bos taurus [2]
  ID50: 5.81 µmol

## C[C@]12CC[C@](O)(C3CO3)C[C@H]1CC[C@@H]1[C@@H]2CC[C@]2(C)[C@@H](C3=CC(=O)OC3)CC[C@]12O (some centres not stated)
Bos taurus [2]
  ID50: 3.17 µmol

## C#C[C@]1(O)CC[C@@]2(C)[C@H](CC[C@@H]3[C@@H]2CC[C@]2(C)[C@@H](C4=CC(=O)OC4)CC[C@]32O)C1
Bos taurus [1]
  fold change (FC): 100
Bos taurus [2]
  ID50: 0.25 µmol
Canis lupus familiaris
  ID50: 0.12 µmol

## CC[C@@]1(O)CC[C@@]2(C)[C@H](CC[C@@H]3[C@@H]2CC[C@]2(C)[C@@H](C4=CC(=O)OC4)CC[C@]32O)C1
Bos taurus [2]
  ID50: 6.4 µmol

## C[C@]12CC[C@@](O)(c3ccccc3)C[C@H]1CC[C@@H]1[C@@H]2CC[C@]2(C)[C@@H](C3=CC(=O)OC3)CC[C@]12O
Bos taurus [1]
  fold change (FC): 100
Bos taurus [2]
  ID50: 2.11 µmol
Canis lupus familiaris
  ID50: 0.6 µmol

## C[C@]12CC[C@](O)(c3ccccc3)C[C@H]1CC[C@@H]1[C@@H]2CC[C@]2(C)[C@@H](C3=CC(=O)OC3)CC[C@]12O
Bos taurus [2]
  ID50: 5.81 µmol

## C[C@]12CC[C@](O)(CC(O)CO)C[C@H]1CC[C@@H]1[C@@H]2CC[C@]2(C)[C@@H](C3=CC(=O)OC3)CC[C@]12O (some centres not stated)
Bos taurus [2]
  ID50: 2.34 µmol
